CHO-K1 Ca antag – M1 antagonist counterscreen hit in parental CHO-K1 cells; ATP-induced calcium, Fluo-8 fluorescence; inhibition, % at 3 µM; 360,000 compounds, 0.6% hits;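 active = inhibition above a per-plate cutoff, the plate's mean sample inhibition plus 3 SD, cut at about 24% in these data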
M1 ag parental – M1 agonist counterscreen hit in parental CHO-K1 cells. 360,000 compounds, 0.48% hits. AID 602248. Fluo-8 calcium fluorescence; scaled to maximal ATP response, vehicle zero. activation, % at 3 µM; in the data active = activation above about 15%;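 note: untransfected CHO-K1 host cells lacking M1 receptor as counterscreen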
TRPML3 ag – agonists of human TRPML3 channel; AID 1448; 220,000 compounds, 0.29% hits; activation, % at 3 µM; HEK293 TRPML3-YFP, Fluo-8 calcium fluorescence; 100% = the carbachol control signal; Q8TDD5;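 active = activation above its plate's cutoff, the mean activation of the plate's test wells plus 3 SD, cut at about 12% in these data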
Target sequence (Q8TDD5 whole entry, looked up): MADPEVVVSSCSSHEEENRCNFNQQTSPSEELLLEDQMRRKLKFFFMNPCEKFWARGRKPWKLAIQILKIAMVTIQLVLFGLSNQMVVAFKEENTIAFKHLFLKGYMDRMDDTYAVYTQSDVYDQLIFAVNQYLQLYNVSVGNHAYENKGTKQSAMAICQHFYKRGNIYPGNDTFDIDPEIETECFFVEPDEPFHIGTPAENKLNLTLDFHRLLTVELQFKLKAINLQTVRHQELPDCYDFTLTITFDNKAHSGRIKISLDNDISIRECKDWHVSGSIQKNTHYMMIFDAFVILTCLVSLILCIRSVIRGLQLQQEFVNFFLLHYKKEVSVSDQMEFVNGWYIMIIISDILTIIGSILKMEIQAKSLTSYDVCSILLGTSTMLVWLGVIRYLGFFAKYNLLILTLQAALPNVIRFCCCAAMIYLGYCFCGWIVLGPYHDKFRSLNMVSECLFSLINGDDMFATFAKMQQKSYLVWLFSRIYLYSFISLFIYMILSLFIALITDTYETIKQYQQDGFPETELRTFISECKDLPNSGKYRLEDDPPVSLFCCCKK
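Test system: HEK293 cells stably carrying human TRPML3-YFP; Doses: single dose, 3 µM final nominal compound, 0.3% DMSO final; Schedule: dye loading 1 h 37 °C then 30 min ambient, 125 s read; Technique: Fluo-8 calcium fluorescence; Benchmarks: high control carbachol 87 µM, low control DMSO.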
CHO-K1 Ca PAM – counter-screen for M1 PAMs: effect in parental CHO-K1 cells; ATP EC20, Fluo-8 calcium fluorescence; 0% at ATP EC20, 100% at ATP max; activation, % at 3 µM; 360,000 compounds, 0.02% hits; AID 602247;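 active = activation above the run cutoff, the mean activation of all test compounds plus 3 SD, cut at about 40% in these data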;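 note: peak over basal fluorescence ratio in a 140 s read after ATP addition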
zfTRPN1 agonist – agonists of zebrafish TRPN1 channel | activation, % at 3 µM | 220,000 compounds, 0.18% hits | HEK293 zebrafish TRPN1-YFP, Fluo-8 calcium fluorescence; 100% = response to 87 µM carbachol;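 active = activation above its plate's cutoff, the mean activation of test wells on that plate plus 3 SD, cut at about 19% in these data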
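Material: zebrafish TRPN1-YFP in HEK293 cells; Doses: single test compound dose, 3 µM nominal, 0.3% DMSO; Timing: dye loading 1 h at 37 °C, then 30 min room temperature; Technique: intracellular calcium fluorescence with Fluo-8; Benchmarks: high carbachol 87 µM, low DMSO alone.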
Each line names hits and unclear results; the compound was inactive in the other large screens. In the library only some 1.2% were active in any assay of this set; here they are far more common.

Cc1ccc(C2C3=C(CC(C)(C)CC3=O)Nc3n[nH]c(C)c32)cc1 (centres undefined)	CHO-K1 Ca antag 25
CNC(=S)N1CCN(c2ccc(Cl)c(Cl)c2)CC1	M1 ag parental 17
Cc1cc(-c2nnc(-c3cccc(Cl)c3)o2)no1	M1 ag parental 18
Cc1csc(N/N=C\c2cccnc2)n1	M1 ag parental 17
Cc1noc(C)c1S(=O)(=O)Nc1c(C)n(C)n(-c2ccccc2)c1=O	CHO-K1 Ca antag 31
COCC(=O)Nc1ccc2c(c1)[C@@H]1C[C@H](CC(=O)OC)O[C@@H](CO)[C@@H]1O2	CHO-K1 Ca antag 24 (no result: TRPML3 ag, zfTRPN1 agonist)
CCCCOc1ccc(S(=O)(=O)Nc2cccnc2)cc1	M1 ag parental 30
CC1(C)CC2(C)OC2C2(C1)N=NC(=Nc1ccccc1)O2 (centres undefined)	none (no result: TRPML3 ag, zfTRPN1 agonist)
COC(=O)N1CCN(c2ccc(Cl)c(Cl)c2)CC1	none
COc1cc(F)ccc1-c1csc(C(C)(O)c2ccc(F)c(F)c2)n1 (centres undefined)	none (no result: TRPML3 ag, zfTRPN1 agonist)
O=C(NCC1CCCCC1)c1ccc2nc([C@@H]3O[C@H](CO)[C@@H](O)[C@H]3O)[nH]c2c1	none (no result: TRPML3 ag, zfTRPN1 agonist)
CCOC(=O)c1[nH]c2ccc(C(=O)OC)cc2c1C(=O)OCC	CHO-K1 Ca antag 25 (no result: TRPML3 ag, zfTRPN1 agonist)
Cc1ccc([N+](=O)[O-])c(OCCN2C(=O)NC(C)(C)C2=O)c1	none
CN(C(=O)c1cc2c(cc1Br)OCO2)c1cccc2ccccc12	none (no result: TRPML3 ag, zfTRPN1 agonist)
COc1cc(/C=C2/C(=O)CNC2=O)ccc1O	none
COCc1ccc(C(=O)Nc2cccc(S(=O)(=O)N(C)c3ccccc3)c2)cc1	none (no result: TRPML3 ag, zfTRPN1 agonist)
C=CCOc1ccc(/C=C/C(=O)OCC(=O)Nc2c(C)n(C)n(-c3ccccc3)c2=O)cc1	CHO-K1 Ca antag 39 (no result: TRPML3 ag, zfTRPN1 agonist)
CCOC(=O)C1CCN(c2ncnc3c2oc2ccc(Cl)cc23)CC1	CHO-K1 Ca antag 27
COC(=O)c1ccc2nc(NC(=O)COC(=O)CSc3nc(C)cc(C)n3)sc2c1	M1 ag parental 15
O=c1[nH]c2ccccc2nc1/C=C(\O)c1cccs1	M1 ag parental 15
COc1ncnc2c1ncn2CCCNC1CCN(Cc2ccccc2)CC1	none (no result: TRPML3 ag, zfTRPN1 agonist)
Cc1cc(Br)cn2c(Cc3ccsc3)c(-c3ccc(F)cc3)nc12	none (no result: TRPML3 ag, zfTRPN1 agonist)
CCOC1=C2CN(S(=O)(=O)c3ccc(C)cc3)[C@@H](c3ccccc3)C[C@H]2[C@H]2C(=O)N(c3ccccc3)C(=O)[C@H]2C1	CHO-K1 Ca antag 28 (no result: TRPML3 ag, zfTRPN1 agonist)
CCN(C(=O)c1ccc(C(C)(C)C)cc1)c1nnc(Cn2nnc3ccccc32)s1	CHO-K1 Ca antag 31
CC1(C(=O)NS(=O)(=O)c2ccc(Cl)cc2)CCN1C(=O)CCC1CCCC1 (centres undefined)	none (no result: TRPML3 ag, zfTRPN1 agonist)
Cc1[nH]nc2c1C(c1ccc(F)cc1)C1=C(CC(C)(C)CC1=O)N2 (centres undefined)	none
CCOC(=O)C1CCCN(c2c(C(=O)c3ccccc3)cnc3ccc(OC)cc23)C1 (centres undefined)	CHO-K1 Ca PAM 61
COC(=O)c1csc(-c2ccc(CO)o2)n1	none (no result: TRPML3 ag, zfTRPN1 agonist)
O=C(Nc1ccc(Cl)cc1)c1ccc2sc([C@@H]3O[C@H](CO)[C@@H](O)[C@H]3O)nc2c1	none (no result: TRPML3 ag, zfTRPN1 agonist)
O=C(Nc1ccc(Cl)cc1)Nc1ccccc1CC[N+](=O)[O-]	CHO-K1 Ca antag 24
COc1ccc(CC(=O)NC(C)c2nnc(SCC(=O)Nc3nc(C)cs3)n2C)cc1 (centres undefined)	CHO-K1 Ca antag 31
Cc1cc(OCCCCN2C(=O)NC(C)(C)C2=O)ccc1[N+](=O)[O-]	M1 ag parental 17
O=[N+]([O-])c1ccc(Oc2ccc(S(=O)(=O)Nc3ccccc3)cc2)cc1	CHO-K1 Ca antag 29, M1 ag parental 19, zfTRPN1 agonist 21
O=C(NCCN1C(=O)S/C(=C\c2ccc(Cl)cc2)C1=O)c1ccc(F)c(S(=O)(=O)N2CCOCC2)c1	none
CN(c1ccccc1)S(=O)(=O)c1cccc(NC(=O)CN2CCCc3ccccc32)c1	M1 ag parental 15
CC(=O)Nc1ccc(-c2ccnc3c2CC(C)(C(=O)Nc2ccc(F)c(Cl)c2)O3)cc1 (centres undefined)	none (no result: TRPML3 ag, zfTRPN1 agonist)
CC(=O)c1cccc(OCc2cc(C(=O)N3C[C@@H](C)O[C@@H](C)C3)no2)c1	CHO-K1 Ca antag 59 (no result: TRPML3 ag, zfTRPN1 agonist)
COc1ccc(CCNc2nc3ccccc3n3nnnc23)cc1OC	CHO-K1 Ca antag 27
C[C@@H](c1ccccc1)N1C[C@@H](COCc2ccccc2)Oc2cc(N3CCC[C@H]3CO)ccc2S1(=O)=O	none (no result: TRPML3 ag, zfTRPN1 agonist)
O=C(NCCc1nc2ccccc2[nH]1)c1ccc(Cl)c([N+](=O)[O-])c1	none
COc1ccc(C(O)c2nc(-c3ccncc3)cs2)cc1 (centres undefined)	none (no result: TRPML3 ag, zfTRPN1 agonist)
CC(Oc1ccccc1)C(=O)N1CCc2ccccc2C1 (centres undefined)	none (no result: TRPML3 ag, zfTRPN1 agonist)

Screens from PubChem.
